The source of these data is ChEMBL document CHEMBL1140407, “Design and synthesis of tricyclic corticotropin-releasing factor-1 antagonists” (J Med Chem, 2005).

The term IC50 denotes the concentration needed to halve the response being measured. Broadly, the Ki is a dissociation constant, usually derived from enzyme kinetics or from competition with a known ligand. Read a low Ki as a stronger hold on the target.

The species named for the first assay is Rattus norvegicus. The experiment in a line: In vitro Inhibition of CRF-stimulated ACTH release in rat anterior pituitary cells, upon 9 min incubation at 37 degree C. Type of assay: functional, cell-based. The following applies: Pituitary gland cell, 4 h, in the assay text read “4 h incubation” for “9 min incubation”. The procedure, abridged:
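Pituitaries from 7-week-old female Sprague Dawley rats digested with collagenase (1.5 h, 37 °C), then neuraminidase (9 min, 37 °C). Cells cultured 2-3 days in 3% FCS/BBM-T at 40,000 cells/well. Antagonist (1 pM to 1 µM) added with 0.5 nM r/hCRF in BBM-T for 4 h at 37 °C. Medium ACTH measured by RIA.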
`CC[C@H]1Cn2nc(-c3ccc(Cl)cc3Cl)c3nc(C)cc(c32)N1CC1CC1`: the IC50 is 0.126 µM.

A further assay addresses T1, Corticotropin-releasing factor receptor 1 (Homo sapiens, UniProt P34998).
T1 sequence (P34998 whole entry): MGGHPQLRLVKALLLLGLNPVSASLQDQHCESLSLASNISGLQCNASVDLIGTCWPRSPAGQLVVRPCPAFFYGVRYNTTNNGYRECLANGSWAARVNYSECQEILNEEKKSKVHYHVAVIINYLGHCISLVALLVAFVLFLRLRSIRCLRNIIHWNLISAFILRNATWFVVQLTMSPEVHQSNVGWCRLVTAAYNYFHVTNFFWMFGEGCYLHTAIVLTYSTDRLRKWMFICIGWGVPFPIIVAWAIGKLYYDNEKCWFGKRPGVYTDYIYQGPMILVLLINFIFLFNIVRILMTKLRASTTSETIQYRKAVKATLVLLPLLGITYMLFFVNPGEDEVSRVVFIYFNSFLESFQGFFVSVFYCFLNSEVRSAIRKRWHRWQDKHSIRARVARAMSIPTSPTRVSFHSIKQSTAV
Description: In vitro inhibition of CRF-stimulated cAMP production in cell membranes expressing human CRF1 receptor. The following applies: in the assay text read “whole cells” for “cell membranes”. In kind it is functional, cell-based. The procedure, abridged: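 Live whole L-hCRF1 cells (LtK- cells expressing human CRF1 receptor) were plated at 100 000 cells/well the day before and washed with DPBS. Buffer was DMEM without phenol red with 1 mM IBMX. CRF plus antagonist at various concentrations were added for 30 min at 37 °C in 5% CO2. Total cAMP was read by chemiluminescent immunoassay and IC50 was obtained by nonlinear curve fitting.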
For orientation: cAMP levels reflect the balance of adenylyl cyclase and phosphodiesterase activity.
`CC[C@H]1Cn2nc(-c3ccc(Cl)cc3Cl)c3nc(C)cc(c32)N1CC1CC1` gave an IC50 of 0.0794 µM.

A further assay concerns the target T1, Corticotropin-releasing factor receptor 1. Description: Binding affinity for human corticotropin releasing factor receptor 1 expressed in LtK- cells using [125I]sauvagine. In kind it is cell-based.
Details: not given
The procedure, abridged:
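Buffer: DPBS with 10 mM MgCl2 and 2 mM EGTA, pH 7.4. Competitor 10 pM to 1 µM, run in duplicate, 2 h at room temperature. Bound ligand separated by vacuum filtration and counted by gamma counter. Nonspecific binding taken with excess unlabeled sauvagine. Ki from nonlinear curve fitting.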
On to `CCCC(CCC)N1CCn2nc(-c3ccc(Cl)cc3Cl)c3nc(C)cc1c32`, for which the inhibition constant (Ki) was 0.00501 µM.
The same measure, in the same setting: the same measure for `CC[C@H]1Cn2nc(-c3ccc(Cl)cc3C)c3nc(C)cc(c32)N1CC1CC1`: 0.00794 µM.
On the same count and under the same terms, under `CC[C@H]1Cn2nc(-c3ccc(Cl)cc3C(F)(F)F)c3nc(C)cc(c32)N1CC1CC1` stands 0.02 µM; under `CC[C@H]1Cn2nc(-c3ccc(C(F)(F)F)cc3Cl)c3nc(C)cc(c32)N1CC1CC1`, 0.00398 µM; under `CC[C@H]1Cn2nc(-c3ccc(C)cc3Cl)c3nc(C)cc(c32)N1CC1CC1`, 0.00631 µM.
Same read-out and setting: under `CC[C@H]1Cn2nc(-c3ccc(Cl)cc3Cl)c3nc(C)cc(c32)N1CC(C)C` stands 0.0158 µM; under `CC[C@H]1Cn2nc(-c3ccc(Cl)cc3Cl)c3nc(C)cc(c32)N1CC`, 0.0631 µM.
`CCCCC(CCCC)N1CCn2nc(-c3ccc(Cl)cc3Cl)c3nc(C)cc1c32` had a Ki of 0.00501 µM.
Still for that read-out and setting: under `Cc1cc2c3c(n1)c(-c1ccc(Cl)cc1Cl)nn3C[C@H](C)N2CC1CC1` stands 0.00794 µM; under `CC[C@H]1Cn2nc(-c3ccc(OC)cc3C)c3nc(C)cc(c32)N1CC1CC1`, 0.01 µM; under `CC[C@@H]1Cn2nc(-c3ccc(Cl)cc3Cl)c3nc(C)cc(c32)N1CC1CC1`, 0.126 µM.
The compound `CC[C@H]1Cn2nc(-c3ccc(C(=O)OC)cc3Cl)c3nc(C)cc(c32)N1CC1CC1` showed a Ki of 0.158 µM.
The same measure, in the same setting: the same measure for `CC[C@H]1Cn2nc(-c3ccc(Cl)cc3Cl)c3nc(C)cc(c32)N1CCOC`: 0.0501 µM.
Same read-out and setting: under `CC[C@H]1Cn2nc(-c3ccc(Cl)cc3Cl)c3nc(C)cc(c32)N1` stands 0.794 µM.
Still for that read-out and setting: the same measure for `CC[C@H]1Cn2nc(-c3ccc(C(C)C)cc3C(F)(F)F)c3nc(C)cc(c32)N1CC1CC1`: 0.00794 µM; for `CC[C@H]1Cn2nc(-c3ccc(OC)cc3Cl)c3nc(C)cc(c32)N1CC1CC1`: 0.00398 µM.
Regarding `CC[C@H]1Cn2nc(-c3ccc(F)cc3Cl)c3nc(C)cc(c32)N1CC1CC1`, the Ki was 0.0126 µM.
The compound `CCCCN1c2cc(C)nc3c(-c4ccc(Cl)cc4Cl)nn(c23)C[C@@H]1CC` gave a Ki of 0.00631 µM.
Same read-out and setting: under `Cc1cc2c3c(n1)c(-c1ccc(Cl)cc1Cl)nn3CCN2C1CCCCC1` stands 0.158 µM; under `CCCN1c2cc(C)nc3c(-c4ccc(Cl)cc4Cl)nn(c23)C[C@@H]1CC`, 0.0316 µM.
Take `Cc1cc2c3c(n1)c(-c1ccc(Cl)cc1Cl)nn3CCN2C(C)C`: the Ki was 0.0794 µM.
Same read-out and setting: under `Cc1cc2c3c(n1)c(-c1ccc(Cl)cc1Cl)nn3C[C@H](c1ccccc1)N2CC1CC1` stands 0.01 µM; under `CC[C@H]1Cn2nc(-c3ccc(Cl)cc3Cl)c3nc(C)cc(c32)N1Cc1ccccc1`, 0.158 µM; under `CC[C@H]1Cn2nc(-c3ccc(Cl)cc3OC)c3nc(C)cc(c32)N1CC1CC1`, 0.0251 µM.
On the same count and under the same terms, under `CC[C@H]1Cn2nc(-c3ccc(C(F)(F)F)cc3C(F)(F)F)c3nc(C)cc(c32)N1CC1CC1` stands 0.00794 µM.
`Cc1cc2c3c(n1)c(-c1ccc(Cl)cc1Cl)nn3CCN2CC1CC1` gave an inhibitory constant (Ki) of 0.0794 µM.
`Cc1cc2c3c(n1)c(-c1ccc(Cl)cc1Cl)nn3CCN2CC(C)C` showed an inhibitory constant (Ki) of 0.398 µM.
The same measure, in the same setting: the same measure for `Cc1cc2c3c(n1)c(-c1ccc(Cl)cc1Cl)nn3C[C@H](C(C)C)N2CC1CC1`: 0.00501 µM.
Still for that read-out and setting: the same measure for `CC[C@H]1Cn2nc(-c3ccc(OC)cc3C(F)(F)F)c3nc(C)cc(c32)N1CC1CC1`: 0.00794 µM; for `CCC[C@H]1Cn2nc(-c3ccc(Cl)cc3Cl)c3nc(C)cc(c32)N1CC1CC1`: 0.00398 µM.
On the same count and under the same terms, under `CC[C@H]1Cn2nc(-c3ccc(Cl)cc3Cl)c3nc(C)cc(c32)N1CC1CCC1` stands 0.02 µM; under `CC[C@H]1Cn2nc(-c3ccc(Cl)cc3F)c3nc(C)cc(c32)N1CC1CC1`, 0.0501 µM; under `CC[C@H]1Cn2nc(-c3ccc(C)cc3C)c3nc(C)cc(c32)N1CC1CC1`, 0.0126 µM.
Regarding `CCC(CC)N1CCn2nc(-c3ccc(Cl)cc3Cl)c3nc(C)cc1c32`, affinity was put at a Ki of 0.00398 µM.
Still for that read-out and setting: under `CCC(COC)N1CCn2nc(-c3ccc(Cl)cc3Cl)c3nc(C)cc1c32` (centres undefined) stands 0.0631 µM; under `CCCN(CC1CC1)c1cc(C)nc2c(-c3ccc(Cl)cc3Cl)nn(C)c12`, 0.00158 µM; under `CCCCN(CC)c1nc(C)nc2c1c(C)c(C)n2-c1c(C)cc(C)cc1C` [ANTALARMIN], 0.00251 µM.
